What was measured:
[1] = Inhibition of HCV isolate H77 NS5B polymerase after 3 hrs by scintillation counting
[2] = Inhibition of HCV isolate BK NS5B polymerase after 3 hrs by scintillation counting
[3] = Tmax in rat at 5 mg/kg, po; type: ADME, organism-based; set-up: dose 5 mg/kg, route oral; details: in vivo
In short: (§1)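 Single oral gavage-type dose in DMSO:PEG400 (10:90, v/v). Heparinized plasma collected at 0.25, 0.5, 1, 2, 4, 6, 9, 12 and 24 h, with extra 3 and 15 h points in dog. Acetonitrile protein precipitation was followed by LC-MS in negative-ion MRM mode with an internal standard. Tmax was read from the plasma profile.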

[4] = AUC in rat at 5 mg/kg, po; type: ADME, organism-based; set-up: dose 5 mg/kg, route oral; details: plasma
In short: (§2)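 Vehicle DMSO:PEG400 (10:90, v/v). Dosing at 5 mg/kg in rat and monkey; dog 5 mg/kg or 2.5 mg/kg. Protein precipitation with acetonitrile, then LC-MS/MS in negative-ion MRM (m/z 516.2→437.0) against spiked standards with internal standard.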

[5] = Oral bioavailability in rat at 5 mg/kg; type: ADME, organism-based; details: in vivo
In short: as §2

[6] = Cytotoxicity against human HuH7 cells by MTT assay; type: cell-based, Huh-7; details: read-out: TD50 (the source's name)
In short: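 Cytotoxicity in Huh-7 replicon cultures measured by MTT colorimetric assay after the four-day incubation.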

[7] = Terminal phase volume of distribution in rat at 5 mg/kg, iv; type: ADME, organism-based; set-up: dose 5 mg/kg, route intravenous; details: in vivo, read-out: Vbeta
In short: (§3)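 Single intravenous dose. Heparinized plasma sampled at 0.1, 0.25, 0.5, 1, 2, 4, 6, 9, 12 and 24 h, plus 3 and 15 h in dog. Drug was isolated by acetonitrile protein precipitation and quantified by LC-MS in negative-ion MRM mode (m/z 516.2→437.0) against an internal standard. Concentrations came from unweighted linear regression of spiked standards.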

[8] = AUC in dog at 2.5 mg/kg, po; type: ADME, organism-based, Canis lupus familiaris; set-up: dose 2.5 mg/kg, route oral; details: plasma
In short: as §2

[9] = test system: Hepatitis C virus; experiment: Antiviral activity against HCV isolate Con1 assessed as reduction in viral RNA after 4 days by RT-PCR in presence of 40% human serum; details: isolate Con1, 96 h
[10] = Tmax in monkey at 5 mg/kg, po; type: ADME, organism-based, Macaca mulatta; set-up: dose 5 mg/kg, route oral; details: rhesus monkey, in vivo
In short: as §1

[11] = Tmax in dog at 2.5 mg/kg, po; type: ADME, organism-based, Canis lupus familiaris; set-up: dose 2.5 mg/kg, route oral; details: in vivo
In short: as §1

[12] = Drug level in rat liver at 5 mg/kg, po after 6 hrs; type: ADME, organism-based; set-up: dose 5 mg/kg, route oral; details: read-out: Drug uptake
In short: (§4)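 Rats dosed orally at 5 mg/kg, four groups, sacrificed at 6 and 12 h. Plasma and liver homogenate extracted by acetonitrile protein precipitation with internal standard and quantified by LC-MS (negative-ion MRM). Liver/plasma ratio taken from the two concentrations.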

[13] = Oral bioavailability in monkey at 5 mg/kg; type: ADME, organism-based, Macaca mulatta; details: rhesus monkey, in vivo
In short: as §2

[14] = test system: Hepatitis C virus; experiment: Antiviral activity against HCV 1a containing chimeric genotype 1a-H77/1b-con1 subgenom in human Huh7 cells assessed as reduction in viral RNA after 4 days by RT-PCR; details: subtype 1a, Huh-7, 96 h
[15] = Elimination half life in monkey at 5 mg/kg, iv; type: ADME, organism-based, Macaca mulatta; set-up: dose 5 mg/kg, route intravenous; details: rhesus monkey, in vivo, read-out: beta t1/2 (converted)
In short: as §2

[16] = Oral bioavailability in dog at 2.5 mg/kg; type: ADME, organism-based, Canis lupus familiaris; details: in vivo
In short: as §2

[17] = n-Octanol-phosphate buffer distribution coefficient, log D at pH 7.4; type: physicochemical
In short: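 Compound was dissolved in n-octanol and mixed with 50 mM phosphate buffer, isotonic with NaCl, pH 7.4. The mixture was tumbled at 25 °C, 25 rpm, for 2-3 days, then centrifuged to split the phases. Each phase was assayed by reverse-phase HPLC (UV 262 nm) against a linear standard curve. D is the octanol/buffer concentration ratio.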

[18] = Elimination half life in dog at 2.5 mg/kg, iv; type: ADME, organism-based, Canis lupus familiaris; set-up: dose 2.5 mg/kg, route intravenous; details: in vivo, read-out: beta t1/2 (converted)
In short: as §2

[19] = Drug level in rat liver at 5 mg/kg, po after 12 hrs; type: ADME, organism-based; set-up: dose 5 mg/kg, route oral; details: read-out: Drug uptake
In short: as §4

[20] = AUC in dog at 2.5 mg/kg, iv; type: ADME, organism-based, Canis lupus familiaris; set-up: dose 2.5 mg/kg, route intravenous; details: plasma
In short: as §2

[21] = Terminal phase volume of distribution in dog at 2.5 mg/kg, iv; type: ADME, organism-based, Canis lupus familiaris; set-up: dose 2.5 mg/kg, route intravenous; details: in vivo, read-out: Vbeta
In short: as §2

[22] = Elimination half life in rat at 5 mg/kg, iv; type: ADME, organism-based; set-up: dose 5 mg/kg, route intravenous; details: in vivo, read-out: beta t1/2 (converted)
In short: as §2

[23] = AUC in monkey at 5 mg/kg, po; type: ADME, organism-based, Macaca mulatta; set-up: dose 5 mg/kg, route oral; details: rhesus monkey, plasma
In short: as §2

[24] = Cmax in monkey at 5 mg/kg, po; type: ADME, organism-based, Macaca mulatta; set-up: dose 5 mg/kg, route oral; details: rhesus monkey, in vivo
In short: as §2

[25] = Metabolic stability in dog liver microsomes assessed as intrinsic clearance; type: ADME, Canis lupus familiaris, Microsome
[26] = Volume of distribution at steady state in rat at 5 mg/kg, iv; type: ADME, organism-based; set-up: dose 5 mg/kg, route intravenous; details: in vivo, read-out: Vdss
In short: as §3

[27] = Aqueous solubility in 50 mM phosphate buffer at pH 7.4; type: physicochemical
In short: (§5)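 Equilibrium solubility in PEG 400, in 50 mM citrate buffer pH 4 or in 50 mM phosphate buffer pH 7.4. Buffers brought to ionic strength 0.155 M with NaCl. Vials rotated at 25 °C for 4 days, final pH measured, then supernatant assayed by reverse-phase HPLC at 262 nm against a linear standard curve.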

[28] = Metabolic stability in dog hepatocytes assessed as intrinsic clearance; type: ADME, cell-based, Canis lupus familiaris, Liver, Hepatocyte
[29] = AUC in monkey at 5 mg/kg, iv; type: ADME, organism-based, Macaca mulatta; set-up: dose 5 mg/kg, route intravenous; details: rhesus monkey, plasma
In short: as §2

[30] = test system: Hepatitis C virus; experiment: Ratio of EC50 for HCV isolate Con1 in presence of 40% human serum to EC50 for HCV isolate Con1; type: functional, Hepacivirus hominis
In short: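 Genotype 1b-con1 subgenomic replicon in Huh-7 cells. Four-day incubation with inhibitor in medium with 5% FBS, with or without 40% human serum. EC50 from the fall in HCV RNA copy number by real-time PCR. Ratio is EC50 with serum over EC50 without.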

[31] = Plasma clearance in monkey at 5 mg/kg, iv; type: ADME, organism-based, Macaca mulatta; set-up: dose 5 mg/kg, route intravenous; details: rhesus monkey
In short: as §2

[32] = Cmax in dog at 2.5 mg/kg, po; type: ADME, organism-based, Canis lupus familiaris; set-up: dose 2.5 mg/kg, route oral; details: in vivo
In short: as §2

[33] = Cmax in rat at 5 mg/kg, po; type: ADME, organism-based; set-up: dose 5 mg/kg, route oral; details: in vivo
In short: as §2

[34] = Metabolic stability in monkey liver microsomes assessed as intrinsic clearance; type: ADME, Macaca mulatta, Microsome; details: rhesus monkey
[35] = Metabolic stability in human liver microsomes assessed as intrinsic clearance; type: ADME, Microsome
[36] = Volume of distribution at steady state in monkey at 5 mg/kg, iv; type: ADME, organism-based, Macaca mulatta; set-up: dose 5 mg/kg, route intravenous; details: rhesus monkey, in vivo, read-out: Vdss
In short: as §3

[37] = AUC in rat at 5 mg/kg, iv; type: ADME, organism-based; set-up: dose 5 mg/kg, route intravenous; details: plasma
In short: as §2

[38] = Plasma clearance in rat at 5 mg/kg, iv; type: ADME, organism-based; set-up: dose 5 mg/kg, route intravenous
In short: as §2

[39] = test system: Hepatitis C virus; experiment: Antiviral activity against HCV isolate Con1 in human Huh7 cells assessed as reduction in viral RNA after 4 days by RT-PCR; details: isolate Con1, Huh-7, 96 h
[40] = Metabolic stability in monkey hepatocytes assessed as intrinsic clearance; type: ADME, cell-based, Macaca mulatta, Liver, Hepatocyte; details: rhesus monkey
[41] = Solubility in polyethylene glycol 400 at 25 deg C; type: physicochemical
In short: as §5

[42] = test system: Hepatocyte; experiment: Metabolic stability in rat hepatocytes assessed as intrinsic clearance; type: ADME, cell-based, Liver
[43] = Elimination half life in dog at 2.5 mg/kg, po; type: ADME, organism-based, Canis lupus familiaris; set-up: dose 2.5 mg/kg, route oral; details: in vivo, read-out: beta t1/2 (converted)
In short: as §2

[44] = Aqueous solubility in 50 mM citrate buffer at pH 4; type: physicochemical
In short: as §5

[45] = Volume of distribution at steady state in dog at 2.5 mg/kg, iv; type: ADME, organism-based, Canis lupus familiaris; set-up: dose 2.5 mg/kg, route intravenous; details: in vivo, read-out: Vdss
In short: as §3

[46] = Elimination half life in monkey at 5 mg/kg, po; type: ADME, organism-based, Macaca mulatta; set-up: dose 5 mg/kg, route oral; details: rhesus monkey, in vivo, read-out: beta t1/2 (converted)
In short: as §2

[47] = test system: Hepatocyte; experiment: Metabolic stability in human hepatocytes assessed as intrinsic clearance; type: ADME, cell-based, Liver
[48] = Terminal phase volume of distribution in monkey at 5 mg/kg, iv; type: ADME, organism-based, Macaca mulatta; set-up: dose 5 mg/kg, route intravenous; details: rhesus monkey, in vivo, read-out: Vbeta
In short: as §3

[49] = Metabolic stability in rat liver microsomes assessed as intrinsic clearance; type: ADME, Microsome
[50] = Plasma clearance in dog at 2.5 mg/kg, iv; type: ADME, organism-based, Canis lupus familiaris; set-up: dose 2.5 mg/kg, route intravenous
In short: as §2

[51] = test system: Nucleic Acid; experiment: Ratio of drug level in rat liver after 12 hrs to EC50 for HCV isolate Con1 in presence of 40% human serum; type: tissue-based
[52] = test system: Nucleic Acid; experiment: Ratio of drug level in rat liver after 6 hrs to EC50 for HCV isolate Con1 in presence of 40% human serum; type: tissue-based

## CC(C)CC[C@]1(C)C(=O)C(C2=NS(=O)(=O)c3cc(NS(C)(=O)=O)ccc3N2)=C(O)c2ccccc21
[1]
  IC50: 624 nM
[2]
  IC50: 2300 nM

## CC(C)(C)CC[C@@]1(C)C(=O)C(C2=NS(=O)(=O)c3cc(NS(C)(=O)=O)ccc3N2)=C([O-])c2ccccc21.[Na+]
[3]
  Tmax: 9 h
[4]
  AUC: 11500 ng·h/mL
[5]
  bioavailability: 77.3%
[6]
  CC50: 21700 nM
[7]
  Vd: 2.39 L/kg
[8]
  AUC: 121000 ng·h/mL
[9]
  EC50: 28 nM
[10]
  Tmax: 2.7 h
[11]
  Tmax: 2.2 h
[12]
  concentration at 6 h: 21800 ng/g
[13]
  bioavailability: 19%
[14]
  EC50: 4 nM
[15]
  half-life: 2.1 h
[1]
  IC50: 0.7 nM
[16]
  bioavailability: 100%
[17]
  logD: 2.26
[18]
  half-life: 12.3 h
[19]
  concentration at 12 h: 4190 ng/g
[20]
  AUC: 116000 ng·h/mL
[21]
  Vd: 0.46 L/kg
[22]
  half-life: 4.5 h
[23]
  AUC: 1900 ng·h/mL
[24]
  Cmax: 480 ng/mL
[25]
  microsomal CLint: 2.4 µL/min/mg
[26]
  Vd: 2.22 L/kg
[27]
  solubility: 110 µg/mL
[28]
  CL: 0.5 µL/min/mg
[29]
  AUC: 10200 ng·h/mL
[30]
  Ratio EC50: 17
[31]
  clearance: 9.33 mL/min/kg
[32]
  Cmax: 5700 ng/mL
[33]
  Cmax: 890 ng/mL
[34]
  microsomal CLint: 14.4 µL/min/mg
[35]
  microsomal CLint: 23.6 µL/min/mg
[36]
  Vd: 0.77 L/kg
[37]
  AUC: 14900 ng·h/mL
[38]
  clearance: 5.67 mL/min/kg
[39]
  EC50: 2 nM
[40]
  CL: 3.5 µL/min/mg
[41]
  solubility: 150000 µg/mL
[42]
  CL: 1.6 µL/min/mg
[43]
  half-life: 14.8 h
[44]
  solubility: < 0.2 µg/mL
[45]
  Vd: 0.38 L/kg
[2]
  IC50: 0.6 nM
[46]
  half-life: 2 h
[47]
  CL: 2.7 µL/min/mg
[48]
  Vd: 1.77 L/kg
[49]
  microsomal CLint: 8.7 µL/min/mg
[50]
  clearance: 0.333 mL/min/kg

## CC(C)(C)CC[C@@]1(C)C(=O)C(C2=NS(=O)(=O)c3cc(NS(C)(=O)=O)ccc3N2)=C(O)c2ccccc21
[51]
  Ratio: 270
[52]
  Ratio: 1400
